Measured values from ChEMBL document CHEMBL1138715, “Isoxazole-3-hydroxamic acid derivatives as peptide deformylase inhibitors and potential antibacterial agents” (Bioorg Med Chem Lett, 2004).
≈ marks a conversion by molar mass, not a printed value.

Columns and labels:
Format in all cases: functional
Staphylococcus aureus [1] = test: In vitro inhibitory activity against Staphylococcus aureus
Summary of the method: (§1)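 Enzyme inhibition of peptide deformylase (PDF) from E. coli or S. aureus, in vitro. IC50 reported in µM as the mean of three experiments.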

Escherichia coli [2] = test: In vitro antibacterial activity against Escherichia coli hyperpermeable strain EC-DC2
Summary of the method: (§2)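 MIC, the lowest inhibiting concentration in µg/mL, determined in liquid culture by NCCLS standard dilution susceptibility conditions for aerobically growing bacteria. EC-ATCC-25922 is wild-type E. coli; EC-DC2 is a hyperpermeable E. coli strain.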

Escherichia coli [3] = test: In vitro antibacterial activity against Escherichia coli mutant strain EC-AH547
Summary of the method: (§3)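 MICs in µg/mL, determined by dilution susceptibility testing in liquid culture under NCCLS standard conditions for aerobically growing bacteria. Strains: EC-AH547, a tolC E. coli mutant with reduced efflux-pump activity; SA-101, a multiresistant S. aureus; SA-ATCC-25923, wild-type S. aureus.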

Escherichia coli [4] = test: In vitro antibacterial activity against Escherichia coli wild type EC-ATCC-25922; summary of the method: as §2
Staphylococcus aureus [5] = test: In vitro antibacterial activity against Staphylococcus aureus wild type SA-ATCC-25923; summary of the method: as §3
Staphylococcus aureus [6] = test: In vitro antibacterial activity against Staphylococcus aureus multi-resistant strain SA-101; summary of the method: as §3
Escherichia coli [7] = test: In vitro inhibitory activity against Escherichia coli; summary of the method: as §1

Row | Compound | IC50 (Staphylococcus aureus [1]) [µM] | further results
1 | CC(C)c1ccccc1S(=O)(=O)Cc1cc(C(=O)NO)no1 | 3.4 | 
2 | COc1cccc(SCc2cc(C(=O)NO)no2)c1 | 2.2 | MIC (Escherichia coli [2]): 128 µg/mL (≈ 457 µM); MIC (Escherichia coli [3]): 128 µg/mL (≈ 457 µM); MIC (Escherichia coli [4]): > 128 µg/mL; MIC (Staphylococcus aureus [5]): > 128 µg/mL
3 | O=C(NO)c1cc(CSc2ccc(Cl)c(Cl)c2)on1 | 2 | MIC (Escherichia coli [2]): 32 µg/mL (≈ 100 µM); MIC (Escherichia coli [3]): 16 µg/mL (≈ 50.1 µM); MIC (Escherichia coli [4]): > 128 µg/mL; MIC (Staphylococcus aureus [6]): 128 µg/mL (≈ 401 µM); MIC (Staphylococcus aureus [5]): 128 µg/mL (≈ 401 µM)
4 | O=C(NO)c1cc(CS(=O)(=O)c2cccc(Cl)c2)on1 | 1.7 | 
5 | O=C(NO)c1cc(CSCc2cccc(C(F)(F)F)c2)on1 | 2.2 | 
6 | Cc1cc(C)c(SCc2cc(C(=O)NO)no2)c(C)c1 | 37.7 | 
7 | Cc1ccc([S+]([O-])Cc2cc(C(=O)NO)no2)cc1 (stereo not given) | 0.9 | 
8 | O=C(NO)c1cc(CSc2ccc(Cl)cc2)on1 | 1.3 | MIC (Escherichia coli [2]): 32 µg/mL (≈ 112 µM); MIC (Escherichia coli [3]): 64 µg/mL (≈ 225 µM); MIC (Escherichia coli [4]): 128 µg/mL (≈ 450 µM); MIC (Staphylococcus aureus [5]): > 128 µg/mL
9 | Cc1ccc(S(=O)(=O)Cc2cc(C(=O)NO)no2)cc1 | 1.4 | IC50 (Escherichia coli [7]): 11.5 µM
10 | O=C(NO)c1cc(CS(=O)(=O)c2ccc(Cl)cc2)on1 | 0.8 | 
11 | O=C(NO)c1cc(CSc2cccc(Cl)c2)on1 | 2.3 | MIC (Escherichia coli [2]): 32 µg/mL (≈ 112 µM); MIC (Escherichia coli [3]): 64 µg/mL (≈ 225 µM); MIC (Escherichia coli [4]): > 128 µg/mL; MIC (Staphylococcus aureus [5]): > 128 µg/mL
12 | COc1cccc(S(=O)(=O)Cc2cc(C(=O)NO)no2)c1 | 6.5 | 
13 | O=C(NO)c1cc(CSc2ccccc2C(F)(F)F)on1 | 9.3 | 

Continued, in another order:

Row | IC50 (Staphylococcus aureus [1]) [µM] | Compound | further results
14 | 42 | CC(=O)Nc1ccc(SCc2cc(C(=O)NO)no2)cc1 | 
15 | 4.9 | O=C(NO)c1cc(CSc2ccccc2Br)on1 | 
16 | 24 | COc1ccc(SCc2cc(C(=O)NO)no2)cc1 | 
17 | 2 | O=C(NO)c1cc(CSc2cccc(Br)c2)on1 | 
18 | 8.7 | O=C(NO)c1cc(CSc2ccc(C(F)(F)F)cc2)on1 | 
19 | 3.8 | O=C(NO)c1cc(CSc2ccccc2Cl)on1 | 
20 | 1.5 | O=C(NO)c1cc(CSc2ccc(F)cc2)on1 | 
21 | 4 | Cc1ccc(SCc2cc(C(=O)NO)no2)cc1 | 
22 | 7.6 | CC(C)c1ccccc1SCc1cc(C(=O)NO)no1 | 
